These results are taken from ChEMBL document CHEMBL4665726, “Development of a selective HDAC inhibitor aimed at reactivating the HIV latent reservoir” (Bioorg Med Chem Lett, 2020).

Each structure is given as a SMILES string.

Test [1] addresses T1, Protein deacetylase HDAC6 (Homo sapiens, UniProt Q9UBN7).
T1 sequence (Q9UBN7 whole entry): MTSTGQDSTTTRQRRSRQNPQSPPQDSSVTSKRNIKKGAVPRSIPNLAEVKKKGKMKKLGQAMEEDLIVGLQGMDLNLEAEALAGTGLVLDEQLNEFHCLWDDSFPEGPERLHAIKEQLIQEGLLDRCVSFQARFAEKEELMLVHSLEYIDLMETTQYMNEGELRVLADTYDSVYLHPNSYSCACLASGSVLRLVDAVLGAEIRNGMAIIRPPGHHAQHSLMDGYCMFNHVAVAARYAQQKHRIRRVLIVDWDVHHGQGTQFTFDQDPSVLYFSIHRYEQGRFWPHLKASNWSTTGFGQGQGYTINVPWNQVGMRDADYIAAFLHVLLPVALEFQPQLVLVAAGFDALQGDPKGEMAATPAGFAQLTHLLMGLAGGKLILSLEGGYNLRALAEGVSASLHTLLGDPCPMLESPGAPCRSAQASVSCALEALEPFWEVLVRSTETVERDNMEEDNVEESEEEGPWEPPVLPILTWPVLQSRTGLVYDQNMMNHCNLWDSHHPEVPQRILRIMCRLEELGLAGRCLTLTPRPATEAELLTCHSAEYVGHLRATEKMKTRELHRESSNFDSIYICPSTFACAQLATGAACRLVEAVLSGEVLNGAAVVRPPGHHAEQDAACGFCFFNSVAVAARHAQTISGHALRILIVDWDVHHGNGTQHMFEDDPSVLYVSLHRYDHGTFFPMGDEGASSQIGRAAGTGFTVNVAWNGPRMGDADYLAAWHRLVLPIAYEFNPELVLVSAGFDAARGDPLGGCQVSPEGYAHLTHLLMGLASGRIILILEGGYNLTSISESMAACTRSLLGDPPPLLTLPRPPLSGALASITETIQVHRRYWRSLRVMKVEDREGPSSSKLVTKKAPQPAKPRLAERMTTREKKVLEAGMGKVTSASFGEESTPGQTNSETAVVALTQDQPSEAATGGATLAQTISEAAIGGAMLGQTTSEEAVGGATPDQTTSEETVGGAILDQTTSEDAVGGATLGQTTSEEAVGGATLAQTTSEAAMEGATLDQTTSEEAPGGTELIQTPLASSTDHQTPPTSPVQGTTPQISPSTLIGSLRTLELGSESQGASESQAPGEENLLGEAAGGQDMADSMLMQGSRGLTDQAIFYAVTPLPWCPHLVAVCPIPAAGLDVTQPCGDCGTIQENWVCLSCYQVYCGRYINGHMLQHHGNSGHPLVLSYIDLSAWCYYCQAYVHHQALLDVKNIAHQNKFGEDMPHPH
The experiment in a line: Inhibition of HDAC6 (unknown origin).

The target of a further test is Histone deacetylase 2 (Homo sapiens, UniProt Q92769). The experiment in a line: Inhibition of HDAC2 (unknown origin).
Chain of Histone deacetylase 2 (Q92769 whole entry): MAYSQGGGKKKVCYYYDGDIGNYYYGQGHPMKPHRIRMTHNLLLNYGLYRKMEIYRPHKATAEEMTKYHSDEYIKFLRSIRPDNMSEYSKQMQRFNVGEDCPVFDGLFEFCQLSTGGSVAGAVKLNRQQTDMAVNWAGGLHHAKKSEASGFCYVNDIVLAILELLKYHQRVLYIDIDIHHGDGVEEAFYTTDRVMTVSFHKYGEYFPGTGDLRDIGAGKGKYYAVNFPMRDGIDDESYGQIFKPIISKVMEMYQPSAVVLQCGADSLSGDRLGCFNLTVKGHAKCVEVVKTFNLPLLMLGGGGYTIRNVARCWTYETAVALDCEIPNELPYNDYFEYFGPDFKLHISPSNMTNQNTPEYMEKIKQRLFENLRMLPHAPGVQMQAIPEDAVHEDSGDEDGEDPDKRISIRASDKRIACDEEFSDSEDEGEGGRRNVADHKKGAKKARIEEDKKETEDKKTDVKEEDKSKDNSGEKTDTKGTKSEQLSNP
Another test has as its target Histone deacetylase 1 (Homo sapiens, UniProt Q13547). The test is described as follows: Inhibition of HDAC1 (unknown origin).
Another test deals with T2, Histone deacetylase 8 (Homo sapiens, UniProt Q9BY41).
T2 sequence (Q9BY41 whole entry): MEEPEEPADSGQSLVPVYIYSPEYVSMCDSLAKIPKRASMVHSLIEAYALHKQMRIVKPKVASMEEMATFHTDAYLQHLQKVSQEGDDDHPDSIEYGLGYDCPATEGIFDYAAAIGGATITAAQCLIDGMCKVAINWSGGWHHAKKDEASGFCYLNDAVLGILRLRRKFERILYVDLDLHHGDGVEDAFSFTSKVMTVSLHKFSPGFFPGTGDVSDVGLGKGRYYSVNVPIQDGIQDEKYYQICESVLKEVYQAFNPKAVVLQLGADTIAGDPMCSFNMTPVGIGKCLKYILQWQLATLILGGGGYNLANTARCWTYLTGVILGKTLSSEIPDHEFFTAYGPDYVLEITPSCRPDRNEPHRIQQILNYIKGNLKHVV
The experiment in a line: Inhibition of HDAC8 (unknown origin).

For the next test, the target named is Histone deacetylase 3 (Homo sapiens, UniProt O15379). The experiment in a line: Inhibition of HDAC3 (unknown origin).
Chain of Histone deacetylase 3 (O15379 whole entry): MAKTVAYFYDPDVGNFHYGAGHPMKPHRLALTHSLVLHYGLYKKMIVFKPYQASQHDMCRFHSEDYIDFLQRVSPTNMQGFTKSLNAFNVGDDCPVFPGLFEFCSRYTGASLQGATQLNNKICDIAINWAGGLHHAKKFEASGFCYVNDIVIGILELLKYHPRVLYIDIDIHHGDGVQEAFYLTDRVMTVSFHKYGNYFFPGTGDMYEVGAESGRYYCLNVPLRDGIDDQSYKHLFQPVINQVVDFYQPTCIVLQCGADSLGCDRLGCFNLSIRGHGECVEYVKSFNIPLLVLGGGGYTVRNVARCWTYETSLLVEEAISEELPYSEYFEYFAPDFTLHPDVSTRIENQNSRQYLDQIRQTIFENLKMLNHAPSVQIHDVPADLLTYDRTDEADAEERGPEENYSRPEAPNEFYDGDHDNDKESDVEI
Test [2] addresses T3, Class 1 histone deacetylase (Homo sapiens, UniProt Q13547+O15379+Q92769+Q9BY41). The experiment in a line: Inhibition of Class 1 HDAC in VSV-G-pseudotyped HIV infected human 2C4 cell Jurkat model assessed as reactivation of HIV latency in presence of 5% NHS by fluorescent reporter gene assay. The procedure, abridged:
(§1)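 Latently infected Jurkat 2C4 cells (HIV latency model) were tested for reactivation of silenced provirus in parallel at two normal human serum levels: 0.1% and 5%. The paired runs gauge the potency shift from plasma protein binding.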

In test [3] the target is T3, Class 1 histone deacetylase. The experiment in a line: Inhibition of Class 1 HDAC in VSV-G-pseudotyped HIV infected human 2C4 cell Jurkat model assessed as reactivation of HIV latency in presence of 0.1% NHS by fluorescent reporter gene assay. In short, it runs like this: as §1
(In general: In a reporter assay the amount or activity of a reporter protein is the signal.)

Chain of Histone deacetylase 1 (Q13547 whole entry): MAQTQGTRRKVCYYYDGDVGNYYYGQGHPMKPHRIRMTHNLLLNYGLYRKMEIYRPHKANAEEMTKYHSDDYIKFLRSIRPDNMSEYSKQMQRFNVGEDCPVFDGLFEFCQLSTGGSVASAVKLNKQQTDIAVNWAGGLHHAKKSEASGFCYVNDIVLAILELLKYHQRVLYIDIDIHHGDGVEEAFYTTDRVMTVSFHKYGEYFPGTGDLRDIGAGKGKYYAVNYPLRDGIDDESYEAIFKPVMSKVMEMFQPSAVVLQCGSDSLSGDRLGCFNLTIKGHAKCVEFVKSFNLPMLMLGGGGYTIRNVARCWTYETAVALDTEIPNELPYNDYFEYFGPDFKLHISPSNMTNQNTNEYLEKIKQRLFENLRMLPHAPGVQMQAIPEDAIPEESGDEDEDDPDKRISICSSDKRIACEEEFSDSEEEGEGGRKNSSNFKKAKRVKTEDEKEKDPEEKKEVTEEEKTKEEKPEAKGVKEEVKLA

Turning to `CCC(=O)CCCCC[C@H](NC(=O)[C@H]1CC12CCN(C)CC2)c1[nH]c(-c2ccccc2F)nc1C#N`, the IC50 was 22.5 µM in test [1]; 0.096 µM against Histone deacetylase 2; 0.017 µM against Histone deacetylase 1; 39.6 µM at Histone deacetylase 8; 0.0107 µM against Histone deacetylase 3. The EC50 in test [2] worked out at 1.162 µM; in test [3], 0.566 µM.
In the case of `CCC(=O)CCCCCC(NC(=O)c1cncs1)c1[nH]c(-c2ccccc2)nc1C(=O)NCCN(C)C` (configuration not stated), the IC50 in test [1] was more than 45 µM; against Histone deacetylase 2 it was 0.0531 µM; on Histone deacetylase 1, 0.0135 µM; at Histone deacetylase 8, 5.34 µM; on Histone deacetylase 3, 0.0045 µM. The EC50 in test [2] stood at 0.853 µM; in test [3] it was 1.142 µM.
Consider `CCC(=O)CCCCCC(NC(=O)c1cncs1)c1[nH]c(-c2ccccc2)nc1C(=O)N1CCOCC1` (configuration not stated), for which the IC50 in test [1] worked out at 19 µM; on Histone deacetylase 2, 0.159 µM; at Histone deacetylase 1, 0.0436 µM; at Histone deacetylase 8, 16.8 µM; against Histone deacetylase 3 it was 0.0191 µM. The results for the EC50 in test [2] and in test [3] were 3.771 µM and 2.729 µM, respectively.
In the case of `CCC(=O)CCCCC[C@H](NC(=O)c1cncs1)c1[nH]c(-c2ccc(F)cc2)nc1C#N`, the IC50 is more than 45 µM in test [1]; 0.0513 µM against Histone deacetylase 2; 0.0106 µM against Histone deacetylase 1; 12.3 µM against Histone deacetylase 8; 0.0031 µM against Histone deacetylase 3. Also, the EC50 in test [2] is 1.111 µM; in test [3] it was 0.254 µM.
As to `CCC(=O)CCCCC[C@H](NC(=O)c1ccon1)c1[nH]c(-c2ccc(F)cc2)nc1C#N`, the IC50 in test [1] is more than 45 µM; against Histone deacetylase 2, 0.164 µM; at Histone deacetylase 1, 0.0356 µM; against Histone deacetylase 8, 16.2 µM; against Histone deacetylase 3, 0.0121 µM. The EC50 in test [2] came to 2.726 µM; in test [3] it was 0.558 µM.
Consider `CCC(=O)CCCCCC(NC(=O)c1cncs1)c1[nH]c(-c2ccccc2)nc1C(N)=O` (configuration not stated), for which the IC50 in test [1] came to 16.4 µM; at Histone deacetylase 2, 0.0267 µM; on Histone deacetylase 1, 0.0072 µM; against Histone deacetylase 8 it was 4.7 µM. Besides, the EC50 is 0.537 µM in test [2] and 0.154 µM in test [3].
For `CCC(=O)CCCCCC(NC(=O)c1cncs1)c1[nH]c(-c2ccccc2)nc1C(=O)NC` (configuration not stated), the IC50 in test [1] came out at 29.2 µM; against Histone deacetylase 2 it was 0.0914 µM; on Histone deacetylase 1, 0.0276 µM; at Histone deacetylase 8, 7.47 µM; at Histone deacetylase 3 it was 0.0047 µM. For the same molecule, the figures for the EC50 in test [2] and in test [3] were 1.804 µM and 0.57 µM, respectively.
As for `CCC(=O)CCCCC[C@H](NC(=O)[C@H]1CC12CCN(C)CC2)c1[nH]c(-c2ccc(-c3cccnc3)cc2)nc1C#N`, the half-inhibitory concentration (IC50) in test [1] is 9.47 µM; at Histone deacetylase 2, 0.0017 µM; on Histone deacetylase 1, 0.0002 µM; against Histone deacetylase 8 it was 12.6 µM; against Histone deacetylase 3, 0.0003 µM. Also, the EC50 stood at 0.055 µM in test [2] and 0.077 µM in test [3].
Regarding `CCC(=O)CCCCC[C@H](NC(=O)C1CN(C)C1)c1[nH]c(-c2ccc(F)cc2)nc1C(N)=O`, the IC50 is 15.9 µM in test [1]; 0.0344 µM at Histone deacetylase 2; 0.0035 µM at Histone deacetylase 1; 5.38 µM against Histone deacetylase 8; 0.0036 µM at Histone deacetylase 3. For the same molecule, the values for the EC50 in test [2] and in test [3] were 0.643 µM and 0.775 µM, respectively.
For `CCC(=O)CCCCC[C@H](NC(=O)[C@H]1CC12CCN(C)CC2)c1[nH]c(-c2ccc(F)cc2F)nc1C#N`, the IC50 in test [1] was 14.8 µM; at Histone deacetylase 2, 0.155 µM; at Histone deacetylase 1, 0.0352 µM; against Histone deacetylase 8, 20.7 µM; against Histone deacetylase 3, 0.0189 µM. Besides, the EC50 stood at 1.26 µM in test [2] and 1.233 µM in test [3].
In the case of `CCC(=O)CCCCC[C@H](NC(=O)CN(C)C)c1[nH]c(-c2ccc(F)cc2)nc1C#N`, the IC50 in test [1] amounted to 43.3 µM; on Histone deacetylase 2, 0.219 µM; against Histone deacetylase 1 it was 0.0479 µM; against Histone deacetylase 8, 29.5 µM; on Histone deacetylase 3 it was 0.0268 µM. For the same molecule, the EC50 was 3.532 µM in test [2] and 1.605 µM in test [3].
For the molecule `CCC(=O)CCCCC[C@H](NC(=O)[C@H]1CC12CCN(C)CC2)c1[nH]c(-c2ccc3nn(C)cc3c2)nc1C#N`, the IC50 in test [1] was 9.04 µM; at Histone deacetylase 2, 0.0021 µM; against Histone deacetylase 1, 0.0004 µM; on Histone deacetylase 8 it was 12.4 µM; at Histone deacetylase 3 it was 0.0003 µM. Moreover, the figures for the EC50 in test [2] and in test [3] were 0.322 µM and 0.247 µM, respectively.
In the case of `CCC(=O)CCCCC[C@H](NC(=O)[C@H]1CC12CCN(CC)CC2)c1[nH]c(-c2ccc(F)cc2)nc1C(N)=O`, the IC50 came out at 17.5 µM in test [1]; 0.005 µM on Histone deacetylase 2; 0.0004 µM against Histone deacetylase 1; 6.36 µM against Histone deacetylase 8; 0.0007 µM against Histone deacetylase 3. Further, the EC50 worked out at 0.165 µM in test [2] and 0.193 µM in test [3].
Regarding `CCC(=O)CCCCC[C@H](NC(=O)[C@H]1CC12CCN(C)CC2)c1[nH]c(-c2ccc3nc(C)ccc3c2)nc1C#N`, the IC50 in test [1] turned out to be 6.3 µM; against Histone deacetylase 2 it was 0.0015 µM; against Histone deacetylase 1 it was 0.0003 µM; at Histone deacetylase 8 it was 9.83 µM; against Histone deacetylase 3, 0.0002 µM. For the same molecule, the EC50 in test [2] amounted to 0.097 µM; in test [3] it was 0.105 µM.
Consider `CCC(=O)CCCCC[C@H](NC(=O)C1CCOCC1)c1[nH]c(-c2ccc(F)cc2)nc1C(N)=O`, for which the concentration for half-maximal inhibition (IC50) was found to be 27.9 µM in test [1]; 0.0738 µM on Histone deacetylase 2; 0.0123 µM on Histone deacetylase 1; 7.57 µM on Histone deacetylase 8; 0.0034 µM against Histone deacetylase 3. Besides, the EC50 in test [2] is 1.504 µM; in test [3] it was 1.834 µM.
For `CCC(=O)CCCCC[C@H](NC(=O)[C@H]1CC12CCN(C)CC2)c1[nH]c(-c2ccc(C(F)(F)F)cc2)nc1C#N`, the IC50 turned out to be 8.25 µM in test [1]; 0.0156 µM against Histone deacetylase 2; 0.0037 µM on Histone deacetylase 1; 19.2 µM against Histone deacetylase 8; 0.0019 µM on Histone deacetylase 3. In addition, the half-maximal effective concentration (EC50) in test [2] amounted to 0.175 µM; in test [3], 0.107 µM.
Take `CCC(=O)CCCCC[C@H](NC(=O)C12CCN(CC1)CC2)c1[nH]c(-c2ccc(F)cc2)nc1C#N`: the IC50 was more than 45 µM in test [1]; 0.0269 µM against Histone deacetylase 2; 0.0062 µM against Histone deacetylase 1; 6.93 µM against Histone deacetylase 8; 0.0024 µM on Histone deacetylase 3. The EC50 in test [2] was found to be 2.207 µM; in test [3], 1.731 µM.
Consider `CCC(=O)CCCCC[C@H](NC(=O)C1CN(C)C1)c1[nH]c(-c2ccc(F)cc2)nc1C#N`, for which the 50% inhibitory concentration (IC50) in test [1] is 36.9 µM; against Histone deacetylase 2, 0.117 µM; against Histone deacetylase 1 it was 0.0259 µM; against Histone deacetylase 8 it was 19.7 µM; at Histone deacetylase 3, 0.0138 µM. Further, the values for the EC50 in test [2] and in test [3] were 2.071 µM and 1.564 µM, respectively.
Turning to `CCC(=O)CCCCC[C@H](NC(=O)[C@H]1CC12CCN(C)CC2)c1[nH]c(-c2cccnc2OC)nc1C#N`, the IC50 turned out to be 17.1 µM in test [1]; 0.229 µM at Histone deacetylase 2; 0.0589 µM against Histone deacetylase 1; 38.1 µM on Histone deacetylase 8; 0.0348 µM against Histone deacetylase 3. Also, the EC50 in test [2] was 1.669 µM; in test [3], 2.112 µM.

In general, IC50 refers to the concentration at which inhibition is half-maximal. The EC50 is the concentration at which the effect is half-maximal.
